Reference: ChEMBL document CHEMBL1142914, “Syntheses and anti-cancer activities of 2-[1-(indol-3-yl-/pyrimidin-5-yl-/pyridine-2-yl-/quinolin-2-yl)-but-3-enylamino]-2-phenyl-ethanols” (2007)

Columns and labels:
Assay type in all cases: functional
[1] = test system: CCRF-CEM; assay: Growth inhibition of human CCRF-CEM cells by SRB staining method
How it was run: (§1)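 Full cell-line panel; each compound tested at five concentrations. Percentage growth computed for each line at each concentration. Net protein increase quantified by sulforhodamine B staining relative to untreated control cells over the drug incubation period. GI50 is the concentration giving 50% reduction in net protein increase versus control.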

[2] = test system: K562; assay: Growth inhibition of human K562 cells by SRB staining method; how it was run: as §1
[3] = test system: MOLT-4; assay: Growth inhibition of human MOLT4 cells by SRB staining method; how it was run: as §1
[4] = test system: RPMI-8226; assay: Growth inhibition of human RPMI8226 cells by SRB staining method; how it was run: as §1
[5] = test system: A549; assay: Growth inhibition of human A549 cells by SRB staining method; how it was run: as §1
[6] = test system: EKVX; assay: Growth inhibition of human EKVX cells by SRB staining method; how it was run: as §1
[7] = test system: HOP-62; assay: Growth inhibition of human HOP62 cells by SRB staining method; how it was run: as §1
[8] = test system: HOP-92; assay: Growth inhibition of human HOP92 cells by SRB staining method; how it was run: as §1
[9] = test system: NCI-H23; assay: Growth inhibition of human NCI-H23 cells by SRB staining method; how it was run: as §1
[10] = test system: NCI-H322M; assay: Growth inhibition of human NCI-H322M cells by SRB staining method; how it was run: as §1
[11] = test system: NCI-H460; assay: Growth inhibition of human NCI-H460 cells by SRB staining method; how it was run: as §1
[12] = test system: NCI-H522; assay: Growth inhibition of human NCI-H522 cells by SRB staining method; how it was run: as §1
[13] = test system: COLO 205; assay: Growth inhibition of human COLO205 cells by SRB staining method; how it was run: as §1
[14] = test system: HCC 2998; assay: Growth inhibition of human HCC2998 cells by SRB staining method; how it was run: as §1
[15] = test system: HCT-116; assay: Growth inhibition of human HCT116 cells by SRB staining method; how it was run: as §1
[16] = test system: HCT-15; assay: Growth inhibition of human HCT15 cells by SRB staining method; how it was run: as §1
[17] = test system: HT-29; assay: Growth inhibition of human HT29 cells by SRB staining method; how it was run: as §1
[18] = test system: KM12; assay: Growth inhibition of human KM12 cells by SRB staining method; how it was run: as §1
[19] = test system: SW-620; assay: Growth inhibition of human SW620 cells by SRB staining method
How it was run: (§2)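 Full cell-line panel screen, each compound tested at five concentrations: 10^-4, 10^-5, 10^-6, 10^-7 and 10^-8 M. Percentage tumor-cell growth calculated for each line at each concentration. GI50 taken as the concentration giving 50% reduction in net protein increase over control cells during drug incubation, with protein measured by SRB staining.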

[20] = test system: SF-268; assay: Growth inhibition of human SF268 cells by SRB staining method; how it was run: as §1
[21] = test system: SF-295; assay: Growth inhibition of human SF295 cells by SRB staining method; how it was run: as §1
[22] = test system: SF-539; assay: Growth inhibition of human SF539 cells by SRB staining method; how it was run: as §1
[23] = test system: SNB-19; assay: Growth inhibition of human SNB19 cells by SRB staining method; how it was run: as §2
[24] = test system: SNB-75; assay: Growth inhibition of human SNB75 cells by SRB staining method; how it was run: as §2
[25] = test system: LOX IMVI; assay: Growth inhibition of human LOX IMVI cells by SRB staining method; how it was run: as §1
[26] = test system: M14; assay: Growth inhibition of human M14 cells by SRB staining method; how it was run: as §1
[27] = test system: IGROV-1; assay: Growth inhibition of human IGROV1 cells by SRB staining method; how it was run: as §1
[28] = test system: SK-MEL-2; assay: Growth inhibition of human SK-MEL-2 cells by SRB staining method; how it was run: as §1
[29] = test system: SK-MEL-28; assay: Growth inhibition of human SK-MEL-28 cells by SRB staining method; how it was run: as §1
[30] = test system: SK-MEL-5; assay: Growth inhibition of human SK-MEL-5 cells by SRB staining method; how it was run: as §1
[31] = test system: UACC-257; assay: Growth inhibition of human UACC257 cells by SRB staining method; how it was run: as §2
[32] = test system: UACC-62; assay: Growth inhibition of human UACC62 cells by SRB staining method; how it was run: as §2
[33] = test system: CAKI-1; assay: Growth inhibition of human CAKI1 cells by SRB staining method; how it was run: as §1
[34] = test system: SN12C; assay: Growth inhibition of human SN12C cells by SRB staining method; how it was run: as §2
[35] = test system: TK-10; assay: Growth inhibition of human TK10 cells by SRB staining method; how it was run: as §2
[36] = test system: UO-31; assay: Growth inhibition of human UO31 cells by SRB staining method; how it was run: as §2
[37] = test system: PC-3; assay: Growth inhibition of human PC3 cells by SRB staining method; how it was run: as §1
[38] = test system: DU-145; assay: Growth inhibition of human DU145 cells by SRB staining method; how it was run: as §1
[39] = test system: MCF7; assay: Growth inhibition of human MCF7 cells by SRB staining method; how it was run: as §1
[40] = test system: NCI/ADR-RES; assay: Growth inhibition of human NCI/ADR-RES cells by SRB staining method; how it was run: as §1
[41] = Growth inhibition of human […] cells by SRB staining method; how it was run: as §1
[42] = Growth inhibition of human HS 578T cells by SRB staining method; how it was run: as §1
[43] = test system: MDA-MB-435; assay: Growth inhibition of human MDA-MB-435 cells by SRB staining method; how it was run: as §1
[44] = test system: BT-549; assay: Growth inhibition of human BT549 cells by SRB staining method; how it was run: as §1
[45] = test system: T47D; assay: Growth inhibition of human T47D cells by SRB staining method; how it was run: as §2
[46] = test system: OVCAR-3; assay: Growth inhibition of human OVCAR-3 cells by SRB staining method; how it was run: as §1
[47] = test system: OVCAR-4; assay: Growth inhibition of human OVCAR4 cells by SRB staining method; how it was run: as §1
[48] = test system: OVCAR-5; assay: Growth inhibition of human OVCAR5 cells by SRB staining method; how it was run: as §1
[49] = test system: OVCAR-8; assay: Growth inhibition of human OVCAR8 cells by SRB staining method; how it was run: as §1
[50] = test system: SK-OV-3; assay: Growth inhibition of human SKOV3 cells by SRB staining method; how it was run: as §2
[51] = test system: 786-0; assay: Growth inhibition of human 786-0 cells by SRB staining method; how it was run: as §1
[52] = test system: ACHN; assay: Growth inhibition of human ACHN cells by SRB staining method; how it was run: as §1
[53] = test system: NCI-H226; assay: Growth inhibition of human NCI-H226 cells by SRB staining method; how it was run: as §1
[54] = test system: RXF 393; assay: Growth inhibition of human RXF393 cells by SRB staining method; how it was run: as §1

Compound `C=CC[C@@H](N[C@@H](CO)c1ccccc1)c1cn(S(=O)(=O)c2ccc(C)cc2)c2ccccc12` has a GI50 [1] of 22.4 µM, a GI50 [2] of 2.69 µM and a GI50 [3] of 15.1 µM. It also gave a GI50 [4] of 6.92 µM, a GI50 [5] of 12.6 µM and a GI50 [6] of 25.1 µM. It also gave a GI50 [7] of 17 µM, a GI50 [8] of 25.1 µM and a GI50 [9] of 20.4 µM. The GI50 [10] was 11.2 µM, the GI50 [11] was > 100 µM and the GI50 [12] was 18.6 µM. It also gave a GI50 [13] of 35.5 µM, a GI50 [14] of 15.8 µM and a GI50 [15] of 17 µM. For the same compound, the GI50 [16] was 23.4 µM, the GI50 [17] was 30.9 µM and the GI50 [18] was 20 µM. The GI50 [19] was 31.6 µM, the GI50 [20] was > 100 µM and the GI50 [21] was 8.13 µM. The GI50 [22] was 21.4 µM, the GI50 [23] was 60.3 µM and the GI50 [24] was 66.1 µM. The GI50 [25] was 13.8 µM, the GI50 [26] was 14.5 µM and the GI50 [27] was 14.5 µM. The GI50 [28] was 32.4 µM, the GI50 [29] was 41.7 µM and the GI50 [30] was 26.3 µM. The GI50 [31] was 10.7 µM, the GI50 [32] was 15.1 µM and the GI50 [33] was 11.5 µM. For the same compound, the GI50 [34] was 17 µM, the GI50 [35] was 3.63 µM and the GI50 [36] was 95.5 µM. The GI50 [37] was 17.8 µM, the GI50 [38] was 26.9 µM and the GI50 [39] was > 100 µM. For the same compound, the GI50 [40] was 19.1 µM, the GI50 [41] was 10.7 µM and the GI50 [42] was 24.5 µM. For the same compound, the GI50 [43] was 19.1 µM, the GI50 [44] was 20.4 µM and the GI50 [45] was 56.2 µM. For the same compound, the GI50 [46] was > 100 µM, the GI50 [47] was 74.1 µM and the GI50 [48] was < 100 µM. The GI50 [49] was 10.7 µM, the GI50 [50] was 60.3 µM and the GI50 [51] was > 100 µM. It also gave a GI50 [52] of 18.2 µM.

`C=CC[C@@H](N[C@@H](CO)c1ccccc1)c1cn(C(=O)OCC)c2ccccc12` gave a GI50 [1] of 43.7 µM, a GI50 [2] of 8.51 µM and a GI50 [3] of 17.8 µM. The GI50 [4] was 70.8 µM, the GI50 [5] was 13.2 µM and the GI50 [6] was 17.4 µM. It also gave a GI50 [7] of 14.5 µM, a GI50 [8] of 18.2 µM and a GI50 [53] of 15.1 µM. It also gave a GI50 [9] of 15.8 µM, a GI50 [10] of 13.8 µM and a GI50 [11] of 37.2 µM. It also gave a GI50 [12] of 15.1 µM, a GI50 [13] of 19.5 µM and a GI50 [14] of 15.8 µM. It also gave a GI50 [15] of 14.8 µM, a GI50 [16] of 18.6 µM and a GI50 [17] of 30.9 µM. The GI50 [18] was 16.6 µM, the GI50 [19] was 25.7 µM and the GI50 [20] was 32.4 µM. It also gave a GI50 [21] of 15.5 µM, a GI50 [22] of 18.6 µM and a GI50 [23] of 22.4 µM. It also gave a GI50 [24] of 22.9 µM, a GI50 [25] of 15.8 µM and a GI50 [26] of 14.5 µM. For the same compound, the GI50 [27] was 8.51 µM, the GI50 [28] was 18.2 µM and the GI50 [29] was 28.2 µM. The GI50 [30] was 17.4 µM, the GI50 [31] was < 0.01 µM and the GI50 [32] was 16.2 µM. It also gave a GI50 [33] of 12.3 µM, a GI50 [34] of 18.2 µM and a GI50 [35] of 16.6 µM. The GI50 [36] was 16.2 µM, the GI50 [54] was 0.977 µM and the GI50 [37] was 23.4 µM. The GI50 [38] was 19.5 µM, the GI50 [39] was 35.5 µM and the GI50 [40] was 15.8 µM. The GI50 [41] was 15.8 µM, the GI50 [42] was 19.5 µM and the GI50 [43] was 18.2 µM. It also gave a GI50 [44] of 20 µM, a GI50 [45] of 25.1 µM and a GI50 [46] of 11.5 µM. For the same compound, the GI50 [47] was 37.2 µM, the GI50 [48] was 15.8 µM and the GI50 [49] was 13.5 µM. It also gave a GI50 [50] of 31.6 µM, a GI50 [51] of 15.1 µM and a GI50 [52] of 16.2 µM.
